Assay results as given in ChEMBL document CHEMBL2040777, “N-Aryl-N'-(chroman-4-yl)ureas and thioureas display in vitro anticancer activity and selectivity on apoptosis-resistant glioblastoma cells: screening, synthesis of simplified derivatives, and structure-activity relationship analysis” (Eur J Med Chem, 2012).
Active and inactive are the calls of the source. No cut-off for these calls is given here.

How the values were obtained:
[1] = Growth inhibition of human U373 cells after 72 hrs by MTT assay; type: functional, cell-based, U-373MG ATCC; conditions: U373 MG
In short: (§1)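 Glioma lines were grown in RPMI with 10% heat-inactivated FCS, 4 mM glutamine, gentamicin and penicillin-streptomycin. Cells were plated for 24 h at 10,000–40,000 cells/mL, then exposed to compound for 72 h. MTT reduction to formazan was read at 570 nm (reference 630 nm). Six replicates were run.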

[2] = Cell cycle arrest in human U373 cells assessed as accumulation at G0/G1 phase at 30 to 100 uM after 24 hrs by propidium iodide staining-based flow cytometric analysis; type: functional; conditions: U-373MG ATCC
[3] = Growth inhibition of human Hs683 cells after 72 hrs by MTT assay; type: functional, cell-based; conditions: Hs 683, 72 h; in short: as §1
U-373MG ATCC = experiment: Induction of apoptosis in human U373 cells assessed as increase in subG1 cell population at 10 to 30 uM after 24 hrs by flow cytometric analysis; type: functional, cell-based
Hs 683 = experiment: Selectivity index, ratio of IC50 for mouse astrocytes to IC50 for human Hs683 cells
[4] = Selectivity index, ratio of IC50 for mouse astrocytes to IC50 for human U373 cells; parameters: species or system U-373MG ATCC
[5] = Cytostatic activity against human U373 cells assessed as global growth ratio by measuring number of cells counted in the last and the first frame of study at 20 uM by quantitative videomicroscopic analysis; type: functional, U-373MG ATCC
In short: (§2)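 U373 cells were cultured in 25 cm² flasks and filmed by computer-assisted phase-contrast time-lapse for 72 h, one image every 4 min. Growth level was the cell count in the last frame divided by the first. Global growth ratio was treated growth level over control growth level. Compounds were tested at 20 µM.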

T98G [6] = experiment: Growth inhibition of human T98G cells after 72 hrs by MTT assay; type: functional, cell-based; in short: as §1
T98G [7] = experiment: Selectivity index, ratio of IC50 for mouse astrocytes to IC50 for human T98G cells
[8] = Cell cycle arrest in human U373 cells assessed as accumulation at G0/G1 phase at 10 to 30 uM after 24 hrs by propidium iodide staining-based flow cytometric analysis; type: functional; conditions: U-373MG ATCC
B16-F10 = experiment: Growth inhibition of mouse B16F10 cells after 72 hrs by MTT assay; type: functional, cell-based; conditions: B16-F10, 72 h
[9] = Growth inhibition of human U373 cells assessed as global growth ratio after 72 hrs by quantitative videomicroscopic analysis relative to untreated control; type: functional, U-373MG ATCC; conditions: U373 MG; in short: as §2

IC50 (B16-F10) [µM] | Compound | IC50 [1] [µM] | Activity [2] | IC50 [3] [µM] | Activity (U-373MG ATCC) | Ratio IC50 (Hs 683) | Ratio IC50 [4] | Ratio [5] | IC50 (T98G [6]) [µM] | Ratio IC50 (T98G [7]) | Activity [8] | IC80 [9] [µM]
– | CC(N/C(=N\C#N)Nc1ccncc1)C(C)(C)C (stereo not drawn) [PINACIDIL ANHYDROUS] | > 100 | inactive | – | – | – | – | – | – | – | – | –
22 | CC1(C)CC(NC(=O)Nc2ccccc2Cl)c2cc(Br)ccc2O1 (stereo not drawn) | 19 | – | 22 | inactive | >10 | >10 | 0.2 | 11 | >10 | Active | 20
